Source: the EternaBench riboswitch data

Test system: MS2 coat protein
Assay: apparent Kd, MS2 coat protein; higher = weaker binding; RNA-MaP array; FMN 200 µM where present
Procedure, shortened: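 Two titrations, one without ligand and one with constant ligand, were run with SNAP-549-labelled MS2 coat protein from 0.7 or 1.5 nM, doubling to 3 µM. The targets were designs transcribed by stalled E. coli RNA polymerase on Illumina sequencing-chip clusters, in 100 mM Tris-HCl pH 7.5, 80 mM KCl, 4 mM MgCl2, BSA, DTT, yeast tRNA and Tween-20. The apparent Kd is the median of filtered per-cluster binding-curve fits, with green signal normalised to red-channel RNA signal and control-cluster median Fmax.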

[1] = designed as: OFF switch for flavin mononucleotide, no ligand
[2] = ligand present: flavin mononucleotide, designed as: OFF switch for flavin mononucleotide
[3] = designed as: ON switch for flavin mononucleotide, no ligand
[4] = ligand present: flavin mononucleotide, designed as: ON switch for flavin mononucleotide

Row | Sequence | apparent Kd [1] [nM] | apparent Kd [2] [nM] | apparent Kd [3] [nM] | apparent Kd [4] [nM]
1 | UGGGCGAGCCCAGUACUCACACAUGAGGAUCACCCAUGUGACGAGGAUAUAGACAGCGAUGCGUGCUAGAAGGCGUCACGGUAG | 10.9 | 35.3 | – | –
2 | UAGAUUAGAAGUUAACAUGAGGAUCACCCAUGUAUUGGAACAGAGGAUAUGCAUGUUUGAUAGUAGCAGAAGGCUGAAGGUGGA | – | – | 98.1 | 104
3 | GUAGCUAUCGGAGGAUAUUCAUAAAACAUGAGGAUCACCCAUGUUAAAUUGGGAGAAGGCCGAUAGCUACAAGAGCGAAAGCUC | – | – | 5.85 | 4.76
4 | CGCUUUAUAUAUUUGGCAAGAAUCAGAAGGCGUUACAUGAGGAUCACCCAUGUUUUGUAUAGUAACGAGGAUAUGAUAUGAGCG | 14.6 | 14.8 | – | –
5 | ACGUAUCAUGUAGGAUAUGACCCAGGAAAUUGGUCAGAAGGACAUGAGGAUCACCCAUGUAGAGUAUGUUAGGAUGACGUAUGC | 115 | 165 | – | –
6 | UACAUGAGGAUCACCCAUGUUUUGUCGUGUAUGGUAUUUAUCUAGGAUAUCAAUUGAUUUAAUUAUGAGAAGGAGAAUAUUAAU | 36.5 | 30.7 | – | –
7 | UGUCGGUAGUAGAAGGGUAAGACAUGAGGAUCACCCAUGUGAUUUGGGUAUACAGGAUAUGCUUAUAUAUAAGAUUAAAUUAUU | 674 | 470 | – | –
8 | CCUUUGAAGAUCCUAGUUUUCGACAUGAGGAUCACCCAUGUGCAGGAUAUCGUGCCAGUGCUGUGCGAGAAGGGCAGUCUCUGC | 63.2 | 70.9 | – | –
9 | UUCAGGGAUCAAGGAUAUCUAUAAUCAUGCGGACAUGAGGAUCACCCAUGUUGAUUACCCAUGAGGGAGAAGGUGAACAUGAGG | – | – | 40.1 | 16.7
10 | GCAGUAAAUAAAUGCACAUGAGGAUCACCCAUGUGGGAGGCACAGGAUAUCGCAUCAUAGCGGUGCGAGAAGGGUGAUAAUCUC | – | – | 346 | 72.3
11 | ACAUACAUUCGAGGAUAUCGGUGAACAAAUUAACGAGAAGGCGAAAUACUUUUUAAUCUUAUAAACAUGAGGAUCACCCAUGUA | – | – | 19.9 | 20.7
12 | GGAUGACAAAGUCAUCCAUUACGAACAUGAGGAUCACCCAUGUAGGAUAUGCUUCACAAAGUGAAGCAGAAGGACAUGUGUCUU | 30.2 | 154 | – | –
13 | AUCAUGUCAGGAUAUCUGAUAUGGAUCUUCGGAUCAAGUUCAGAGAAGGGACAUGAGGAUCACCCAUGUCGAAC | 25 | 42.4 | – | –
14 | GCCAUCGUAUGAGGAUAUGGCGCCGAAACGGUGCCAGAAGGCAUGUCAAUAGACAUGAGGAUCACCCAUGUGUUAUCGAUGGCA | – | – | 134 | 11.9
15 | UGAAAGCUAGGAUAUACAUGAGGAUCACCCAUGUACCGGCUUGGCCCUGGUCCAAAGUGUAGAAGGAGCACGCC | 28.2 | 50.3 | – | –
16 | AGCUGGUGACAGCAUCGAGCUAAACAUGAGGAUCACCCAUGUAGAAGGCUGUACGGUUACCGUACAGAGGAUAUACAUAGCUCG | 6.11 | 6.3 | – | –
17 | AUCUUUGACUUUACUAGAAUAGGGCAGGAUAUACAUGAGGAUCACCCAUGUUAAGCACGUAAGAGGUAGAAGGGCCCUUGUCAU | 16.1 | 13.6 | – | –
18 | UGGUACUAGGGAGGAUAUGGGAAGAUACAUGAGGAUCACCCAUGUUUAAGAAUGCCGAGAGGCAACUAGAAGGCCCUACUACCU | – | – | 294 | 20.6
19 | GGGUACAUCGGAGGAUAUCAUGUAAAUACAUGAGGAUCACCCAUGUCGAUGGAGACAUCGGUGAUUGAGAAGGCCGAUGUACCG | – | – | 14.8 | 90
20 | UUGGACGUCGUAGGAUAUGUAGGAUCUUCCUACAUGAGGAUCACCCAUGUUGACAUGGAAGAAGGACAGAAGGACGAUGUCCAU | – | – | 6.88 | 4.77
21 | UGGUACUAGGGAGGAUAUGGGAAGAUACAUGAGGAUCACCCAUGUUGAAGAAUGCCGAGAGGCAACUAGAAGGCCCUAGUACCU | – | – | 137 | 9.13
22 | CAGGUAGACUGAGGAUAUACAAUAAAGACCUAGUCUAUCUAGGUCAUCACAUGAGGAUCACCCAUGUAGAAGGCAGUCUGCCUG | 18.5 | 38.2 | – | –
23 | AUCAGCUCGUCAGGAUAUACGUCACUGCGUCAGCAGUGUGGUAAAAUCACAUGAGGAUCACCCAUGUAGAAGGGACGAGCUGAU | 6.18 | 14.4 | – | –
24 | ACACAUGAGGAUCACCCAUGUACGCGCUGACAGGAGGUCUCACAGGAUAUAUGUAGUGAUGCUACAUAGAAGGGUGAUACCGCG | – | – | 67.5 | 16.2
25 | ACAGGCUUCGAGAAGGACAUGAGGAUCACCCAUGUGCGUGUGAAGCAGCCGUGAGGCUGCAUCAUGUAGGAUAUCGGAGUCUGU | 63.8 | 374 | – | –
26 | AUUAAUAAUCGAGGAUAUCACGUCGAAUAGACGUGAGAAGGCGAUCAUAACAUGAGGAUCACCCAUGUAUUACAUGAAGUUAAU | – | – | 27.5 | 23.9
27 | GGUUAUUGCAAGGAUAUGCUUUUUUGUGAAAUUGCAGAAGGUGCAACAUGAGGAUCACCCAUGUUGGAUGGGUU | 104 | 131 | – | –

Row | Sequence | apparent Kd [1] [nM] | apparent Kd [2] [nM] | apparent Kd [3] [nM] | apparent Kd [4] [nM]
28 | CUUUUGUGAGGAUAUUAGUAGUAAAUGAAUAAAAUUAUUACUGAGAAGGUACAUGAGGAUCACCCAUGUUCCUC | 16.8 | 24.6 | – | –
29 | GAGCGAAAGCUCAAUGUCGAUAGCAGAAGGACAUGAAAACAUGAAAUAACAUGAGGAUCACCCAUGUAGGAUAUGCUAUCGACU | 17.9 | 279 | – | –
30 | GUUAUUGACAAGAAGGCAAACAUGAGGAUCACCCAUGUUCUACAUGGAUAUUGAGGAUAUUGCCAAUACAUGAGGAUCACCCAG | 63 | 68.8 | – | –
31 | AAUAAACUCACAGGAUAUAGCAUAGUCGGCGUGAACUUAAUGGCGACUAUGCUAGAAGGGUGACCACAUGAGGAUCACCCAUGU | – | – | 710 | 149
32 | AUUGUAUAGGAAGGAUAUAGAAUAUUAUUUUAACAUGAGGAUCACCCAUGUAACCUUAUGUGUAGCUAGAAGGUCCGUUUAUUA | 110 | 162 | – | –
33 | UUAAUUAAUUAAUUAUACAUGAGGAUCACCCAUGUAAGUGAUCAGGAUAUCAGCUCGUGUAGAGCUGAGAAGGGAUACAUGUAA | – | – | 194 | 102
34 | ACUGGCUUGCAGAAGGGUGACAUGAGGAUCACCCAUGUAGCGGGCCGGCGUAAAGUCAGCGCGCCACAGGAUAUGCAGGCCUCG | – | – | 74 | 45.2
35 | UAAAAGCUAGGAUAUACAUGAGGAUCACCCAUGUCAACCACACGGAUGCGCCGAGCAUGUAGAAGGAGCACCGG | 18.2 | 24.1 | – | –
36 | AACAGCUCGUCAGGAUAUACAACACUGCUUCGGCAGAAUGAUAAGAUAACAUGAGGAUCACCCAUGUAGAAGGGACGAGCUGAA | 6.01 | 8.32 | – | –
37 | UUACUAUCACAGAAGGGUGGAUAGUAUAUAGACGCAGGAUAUGUGACAUGAGGAUCACCCAUGUUUCACCGGCAUGAGGAUCAA | 11.4 | 15.3 | – | –
38 | GUCAGCUCGUGAGGAUAUACAUGAUAGAUCGAUUAAUUAAUUAAUUUAACAUGAGGAUCACCCAUGUAGAAGGCACGAGCUGAU | 57.2 | 46.6 | – | –
39 | UUAAUUUAGUGAUAUUAUGACAUUAGAAGGCUGUACAUGUUGAUACAUGAGGAUCACCCAUGUAUAGAGGAUAUAGACAAUUUU | 39.8 | 93.8 | – | –
40 | AAACACGGACAUGAGGAUCACCCAUGUGGCGAAAGCCUUGGGAGAAGGCCGAUUGCAAAGCAAUCGGAGGAUAUCCAUACCGUG | – | – | 17.8 | 6.03
41 | GUAUCUUACCAAGGAUAUUUACGAUUAGUGUAGACAUGAGGAUCACCCAUGUGGCCUUAGUCACGGGAGAAGGUGGUUUGAUAC | – | – | 317 | 73.7
42 | CGCAUGGAGGGAGGAUAUGACAUGAGGAUCACCCAUGUAAAGGAUCCGACGUCAGAAGGCCCUAAGAAUUUACACAUUCUCUUA | 119 | 26.7 | – | –
43 | GGAUCGAGUGUGAGGAUAUACCUAUGGAAACAUAGGUAGAAGGCACAUGAGGAUCACCCAUGUCCUAACGGUCC | 350 | 514 | – | –
44 | AGCUGUGACGUUACAGUUCCGUUACAUGAGGAUCACCCAUGUCAGGAUAUAUGCACUCUUGAAUCAUAGAAGGGACAGAGGUGG | 161 | 157 | – | –
45 | UUUCGGCAUGUAGGAUAUGGGUCCGAUUAGGAUUUAGAAGGACAUGAGGAUCACCCAUGUGCAUUUAAUUGGUCAUUACCUUUU | 62.9 | 74 | – | –
46 | GCAGCAAUCUUUAACAUGAGGAUCACCCAUGUCGAGAGAUAUGAGGAUAUGCAUCUGAAGAAGAUGCAGAAGGCAUUGUGCUGC | – | – | 6.26 | 5
47 | GGUACUCAAAGAGUACCAAUACGAACAUGAGGAUCACCCAUGUAGGAUAUGCUACUCAAAGAGUAGCAGAAGGAUAUGUGCCUA | 14.7 | 15.3 | – | –
48 | AUACUCAUGUAAGGAUAUGCAGCCGAAACGGCUGCAGAAGGUACUAAAAUACAUGAGGAUCACCCAUGUCUUUUUAAUUUAGAC | – | – | 258 | 255
49 | AUUUAUGGCCAGAAGGACAUGAGGAUCACCCAUGUAGGAUAUGGACGAUUUUGCUCGGCGGUUUGUUAAGGAAGCACCGGUGGU | – | – | 14.3 | 7.23
50 | ACGUGACGGUUCGCGAGUGGACGGAGAAGGCAGACAUGAGGAUCACCCAUGUGAGCCUGCUAUUCUGAGGAUAUCCGUUCGCAC | 25.7 | 130 | – | –
51 | UACGGACAUGAGGAUCACCCAUGUGAGGAUAUCGAUAACGAUAGCAUAAUAUAAUCGGCGAGAAGGCACAGCGU | 32.7 | 40.9 | – | –
52 | GAACUGAGGCAAAGCUUUAGUCGUACAUGAGGAUCACCCAUGUAGGAUAUGGUAGGCUUUGCUUACCAGAAGGACAGAGUGAUC | 102 | 139 | – | –
53 | UUGGACGUCGUAGGAUAUGUAGGAUAUUCCUACAUGAGGAUCACCCAUGUUGACAUGGAAGAAGGACGGAAGGACGAUGUCCAU | – | – | 899 | 18.9
54 | GUCAUCGCAUGAGGAUAUGCUCGGGUUUCCCGAGCAGAAGGCAUGUCAUAAGACAUGAGGAUCACCCAUGUAGUUAAGAUUGUA | – | – | 192 | 12.5
